# Source: PubChem BioAssay
# Shown are actives, neighbours in structure and some others; about 2.6% of the full set was active somewhere.
# PvdQ acylase – blocks Pseudomonas aeruginosa PvdQ acylase activity | 340,000 compounds, 0.063% hits | inhibition, % at 10 µM | purified PvdQ acylase, fluorescence plate reader; in the data active = inhibition above about 30%, passing the limit was not always enough; inconclusive = no clear call, values can overlap the other calls;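 note: 0% = vehicle neutral wells and 100% = reference inhibitor wells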
# Xi reactivation – X-chromosome reactivation activator. XiGFP mouse fibroblasts, % GFP-positive cells imaging, 3 d; cells co-treated with 5-aza-dC sensitizer; scaled so ellipticine positive control = 100%. activation, % at 7.58 µM. 360,000 compounds, 0.055% hits. AID 743238;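 active = mean normalized replicate activation at least 10% and every replicate at or above 10%; inconclusive = only one of the two criteria met; inactive = mean below 10% and not all replicates reach 10%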;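 note: 0% = median of on-plate neutral control wells and 100% = ellipticine 6 µM median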
#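 assay system = SV40-immortalized XiGFP fibroblast cells, line 68-5-11 | buffer or medium = DMEM plus 5-aza-dC sensitizer | doses = single-point pinned compound dosing | times = 3-day compound exposure, then 15 min fixation at room temperature | benchmarks = positive control ellipticine, 6 µM final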
# dFosB act-1 – mouse delta FosB homodimer activation | P13346 | purified delta FosB, TAMRA-CDK5 oligo fluorescence polarization; percent of positive-control signal above neutral wells | activation, % at 25 µM | 340,000 compounds, 0.99% hits;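 active = mean activation above about 17%, with every replicate also reaching it, limit read from the data, passing the limit was not always enough; inconclusive = only one of the two conditions met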
# Target sequence (P13346 whole entry, looked up): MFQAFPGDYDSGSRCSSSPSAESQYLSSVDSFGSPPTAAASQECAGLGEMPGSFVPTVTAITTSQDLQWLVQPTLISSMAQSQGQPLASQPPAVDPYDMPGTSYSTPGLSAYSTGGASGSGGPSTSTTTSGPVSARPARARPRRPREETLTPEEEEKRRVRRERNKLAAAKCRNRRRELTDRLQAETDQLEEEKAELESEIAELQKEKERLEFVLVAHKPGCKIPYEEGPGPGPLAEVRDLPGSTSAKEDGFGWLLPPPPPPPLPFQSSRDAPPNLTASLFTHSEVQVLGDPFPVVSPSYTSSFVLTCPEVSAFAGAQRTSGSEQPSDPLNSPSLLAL
# SR-BI uptake up – enhances SR-BI lipid uptake from DiI-HDL | CHO ldlA[mSR-BI] cells, DiI-HDL uptake fluorescence, 3 h; 100 = double the neutral-control signal | activation, % at 12.5 µM | 320,000 compounds, 0.096% hits | AID 504775;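 active = mean replicate activation of at least 60% and every replicate at or above 60%; inconclusive = mean or all-replicate condition met, but not both; inactive = mean below 60% and not all replicates reaching 60%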;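 note: 0% = median plate neutral-control signal and 100% = twice that signal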
#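 Test system: SR-BI-overexpressing, LDLR-lacking CHO cells. Measured by: DiI fluorescence, bottom read. Medium: Ham's F12 with 0.5% BSA, HEPES 25 mM, pH 7.4. Timing: 3 h uptake period with compound, 37 °C.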
# rRNA inh HTS – inhibitors of bacterial rRNA selective over humanized ribosomes; E. coli WT GFP vs humanized-ribosome RFP mutants, fluorescence, 24 h; active compounds read low; DMSO median 0, no signal -100; GFP signal change (wild-type ribosome), % (concentration not given with the values); 350,000 compounds, 1.6% hits;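 active = significant combined selectivity score with lowered wild-type GFP, culture density cut under 30%, mutant RFP and density less affected; inactive = any of these conditions unmet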
# SR-BI HDL uptake – inhibitors of mouse SR-BI mediated HDL lipid uptake; ldlA[mSR-BI] CHO cells, DiI-HDL uptake fluorescence, 3 h; inhibition, % at 12.5 µM; 320,000 compounds, 0.96% hits;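 active = mean replicate inhibition of at least 70% and a set share of replicates each scoring 70 or more; inconclusive = meets just one of the two criteria; inactive = fails both criteria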;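 note: 0% = median of neutral control wells and 100% = median of positive control wells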
# dFosB act-2 – activators of mouse delta FosB homodimer DNA binding; shares compounds with dFosB act-1; purified delta FosB, TAMRA-CDK5 oligo fluorescence polarization; normalised: neutral wells 0, positive control 100; activation, % at 24.9 µM; 2,400 tested, under 10 active;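 active = highest replicate activation at or above 34% and every replicate reaching that threshold; inconclusive = meets only one of the two criteria; inactive = meets neither criterion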;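 note: higher polarization means more probe DNA bound by delta FosB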
# Active calls of the source: *; ? = inconclusive; . = not tested or not shown.
SMILES,PvdQ acylase,Xi reactivation,dFosB act-1,SR-BI uptake up,rRNA inh HTS,SR-BI HDL uptake,dFosB act-2
Cc1ccc(-c2[nH]ncc2/C=N/n2c(COc3ccccc3)nc3ccccc3c2=O)cc1,-10.9,-0.1,6.1,-25.4,.,25.4,.
CCONc1ncnc2nonc12,10.1,0.1,0.2,14.5,9.4,-14.5,.
Cc1ccc2[nH]c(C)c(CCNC(=O)c3cc4cc([N+](=O)[O-])ccc4oc3=O)c2c1,-6.5,0.3,-3.1,-3.9,.,3.9,.
N#Cc1c(NC(=O)COC(=O)c2ccc(O)cc2O)sc2c1CCC2,-15.8,0.1,38.9*,9.3,4.2,-9.3,4.2
COc1ccc(C(CC(=O)O)N2Cc3ccccc3C2=O)cc1OC (stereo not given),-22.7,0.1,-11.5,16.3,11.1,-16.3,.
Cc1csc(NC(=O)CSc2ncc(-c3ccccc3)[nH]2)n1,-9.8,0.0,-5.6,10.1,-22.7,-10.1,.
O=C(Nc1ccn(Cc2c(F)c(F)cc(F)c2F)n1)c1ccc(COc2ccc(Cl)cc2Cl)o1,-14.0,.,4.1,-42.1,.,42.1,.
COc1ccc2nc(NC(=O)CS(=O)(=O)Cc3ccccc3)sc2c1,5.9,0.0,74.3*,11.5,3.9,-11.5,-1.8
Cc1sc2ncnc(SCC(=O)c3ccc(O)cc3O)c2c1C,-13.2,-0.2,40.3*,.,-4.0,.,1.4
C[C@H](CO)N1C[C@H](C)[C@H](CN(C)S(=O)(=O)c2cn(C)cn2)OCCCC[C@H](C)Oc2ccc(NC(=O)Nc3ccccc3)cc2C1=O,.,0.0,.,.,-1.9,.,.
CC(=O)Nc1ccc(NC(=O)c2nc(S(=O)(=O)Cc3ccccc3)ncc2Cl)cc1,-4.4,4.0,1.4,14.4,-2.2,-14.4,.
Cc1cc(C(=O)CSc2nc3ccc(Cl)cc3[nH]2)c(C)n1C,-14.4,.,-14.8,-38.0,.,38.0,.
Cc1c(-c2ccccc2)n(O)c(-c2ccc(N(C)C)cc2)[n+]1[O-],.,0.0,.,.,7.0,.,.
CC1(C)CCC(=NNC(N)=S)CC1,12.1,0.0,0.2,-60.5,11.2,60.5,.
C/C(=N\NC(=O)c1ccc(CN(C)S(=O)(=O)c2ccc(C)cc2)cc1)c1ccc(OC(F)F)cc1,-2.7,0.0,26.1*,-54.6,-2.6,54.6,-2.0
CS(=O)(=O)c1ccc(S(=O)(=O)NCC2CCN(C(=O)C(=O)c3cc4ccccc4o3)CC2)cc1,.,0.2,.,.,3.3,.,.
Cc1ccnc(NS(=O)(=O)c2ccc(NC(=O)c3ccccc3F)cc2)n1,9.3,0.0,-2.3,22.8,6.2,-22.8,.
O=C(CCc1nc(-c2ccc(Cl)cc2)no1)NCC1CCCO1 (stereo not given),-7.0,0.3,-0.6,-7.3,4.6,7.3,.
CS(=O)(=O)c1ccc2nc(NC(=O)c3ccc(NS(=O)(=O)c4ccc(F)c(F)c4)cc3)sc2c1,8.0,-0.4,35.5*,-28.1,1.7,28.1,-0.6
COc1ccc(CN2C(=O)c3ccccc3C2=O)cc1C(=O)Nc1ccccc1N1CCOCC1,-0.4,0.1,1.6,-43.2,-4.4,43.2,.
Cc1cc(N/N=C/c2ccccc2Br)nc2ccccc12,3.5,0.0,6.1,-1.5,5.7,1.5,.
CCOc1ccc(CNC(=O)Cn2c(=O)c3cccn3c3ccccc32)cc1,-6.7,0.0,41.3*,10.1,0.6,-10.1,-0.8
COc1ccc2cc1Oc1ccc(cc1)C[C@H]1c3cc(c(OC)cc3CCN1C)Oc1c(OC)c(OC)cc3c1[C@H](C2)N(C)CC3,-13.0,-0.1,25.9*,20.0,.,-20.0,?
CN1CCN(c2nc(-c3ccc(C(C)(C)C)cc3)nc3ccccc23)CC1,8.0,0.3,6.8,29.5,8.6,-29.5,.
CCN1/C(=C\C=C2\C(=O)N(c3ccccc3)C(=S)N2C)Sc2ccccc21,4.8,0.1,27.8*,-77.3,12.0,?,4.9
SMILES,PvdQ acylase,Xi reactivation,dFosB act-1,SR-BI uptake up,rRNA inh HTS,SR-BI HDL uptake,dFosB act-2
CS(=O)(=O)c1ccc2nc(NC(=O)c3cccc(NS(=O)(=O)c4ccc(F)c(F)c4)c3)sc2c1,-4.3,0.0,29.0*,-0.4,.,0.4,-8.0
CC(=O)c1cccc(NC(=O)Cn2c(=O)oc3cc(S(=O)(=O)N4CCCC4)ccc32)c1,-15.7,0.1,32.8*,19.0,5.3,-19.0,-0.4
COc1ccc(/C=C2\SC(=S)N(CCCC(=O)N3CCOCC3)C2=O)cc1,-1.4,0.2,-7.0,-5.4,-11.6,5.4,.
C=CCn1c(SCC(=O)Nc2sccc2C#N)nc2sc(C)c(C)c2c1=O,1.4,.,22.9*,38.3,7.6,-38.3,-6.0
COc1ccc(/C=N/Nc2nc(NCc3ccco3)nc(Nc3ccc(OC)cc3)n2)cc1,-10.6,0.1,-2.1,-13.1,-6.3,13.1,.
COc1ccc(OCC(=O)Nc2nc3cc4c(cc3s2)OCCO4)cc1,2.5,0.2,47.0*,4.6,4.2,-4.6,0.1
COc1ccc(/C=C/C(=O)Nc2c(C)nn(C)c2C)cc1COc1ccc(Cl)cc1Br,-10.2,.,130.8*,-53.2,.,53.2,-7.0
COc1ccc(NC(=O)c2ccc(NS(=O)(=O)c3cccc4cccnc34)cc2)cc1,-13.8,0.0,-1.6,-25.9,-9.6,25.9,.
COc1ccc(-c2nc3cc(NC(=O)Cc4ccc(OC)c(OC)c4)ccc3o2)cc1,8.5,.,55.8*,-1.4,.,1.4,4.1
CC(=O)NS(=O)(=O)c1cccnc1Nc1cccc(Cl)c1C,-9.4,0.3,-1.2,8.8,16.1,-8.8,.
CCOC(=O)C1=C(C)N=C2SCCC(=O)N2C1c1cc(Br)ccc1OC (stereo not given),-5.7,.,-5.5,32.0,.,-32.0,.
Cc1cccc(NC(=O)c2ccc(S(=O)(=O)NCc3ccco3)cc2)n1,7.0,0.0,33.1*,-5.6,13.4,5.6,0.5
COc1ccc2oc(C(=O)OCC(=O)Nc3ccc(NC(C)=O)cc3)c(C)c2c1,1.7,0.0,35.7*,-30.0,5.0,30.1,-8.1
Cc1cccc(-c2n[nH]c(S(C)(=O)=O)c2C#N)c1,-12.1,0.2,6.8,12.6,-15.8,-12.6,.
COc1ccc(C)cc1Nc1nc(N)c2ccccc2n1,-8.5,0.0,26.6*,-3.1,-4.0,3.1,0.9
Cc1c(C(=O)OCC(=O)NC(C)c2ccccc2)oc2ccccc12 (stereo not given),-5.9,0.1,19.5*,1.6,11.1,-1.6,6.7
OC(CN1CCCCC1)Cn1c2ccccc2c2cc(Br)ccc21 (stereo not given),-12.2,0.1,39.8*,-2.6,-45.5,2.6,1.7
CC(C)Oc1ccc(CNC(=O)Cn2c(=O)c3cccn3c3cccnc32)cc1,-16.2,0.0,29.5*,-5.7,-5.5,5.7,8.1
